Measurements collected from several papers.
Lines come from different studies, so protocols differ. ≈ marks a conversion by molar mass, not a printed value.

With `CC1CCC2(CC1)SCC(=O)N2NC(=O)c1[nH]c2ccc(Cl)cc2c1-c1ccccc1` (stereo not shown) the EC50 was over 100 µM (Enterovirus B; viral replication, inhibitor; Vero, B4).
The MBC of `Cc1c(NN=C(C#N)C2=NC(=O)CS2)c(=O)n(-c2ccccc2)n1C` is reported as 0.25 µg/mL (≈ 0.705 µM) (Acinetobacter baumannii; microbial killing, broth dilution).
For `COc1cccc(OC)c1C(=O)N[C@@H]1C(=O)N2[C@@H]1SC(C)(C)[C@@H]2C(=O)O`, the MIC was over 256 µg/mL (Acinetobacter baumannii; microbial growth, broth dilution; ATCC19606; drug-resistant strain).
For `CC1CCC2(CC1)SC(C)C(=O)N2NC(=O)c1[nH]c2ccc(Cl)cc2c1-c1ccccc1` (stereo not shown), the EC50 was over 100 µM (Enterovirus B; viral replication, inhibitor; Vero, B4).
`CC(=O)C1=C(O)C(CC(C)C)NC1=O` (stereo not shown) has an MIC of over 200 µg/mL (Proteus mirabilis; microbial growth; ATCC25933).
With `CSc1ccc(/C=C/c2cc(/C=C3\Sc4ccccc4N3CCCN3CCCC3)c3ccccc3[n+]2C)cc1.[I-]` the MIC was 64 µg/mL (Acinetobacter baumannii; microbial growth, broth dilution; ATCC19606; drug-resistant strain).
`CCCC1CCC2(CC1)SC(C)C(=O)N2NC(=O)c1[nH]c2ccc(Cl)cc2c1-c1ccccc1` (stereo not shown) has an EC50 of over 100 µM (Enterovirus B; viral replication, inhibitor; Vero, B4).
`COC(=O)c1cc(-c2cccc(NC(=O)Nc3cc(Cl)ccc3Cl)c2)on1` has an MIC of over 64 µg/mL (Acinetobacter baumannii; microbial growth, broth dilution; BAA1605).
For `CO[C@H]1/C=C/O[C@@]2(C)Oc3c(C)c(O)c4c(O)c(c(/C=N/N5CCN(C)CC5)c(O)c4c3C2=O)NC(=O)/C(C)=C\C=C\[C@H](C)[C@H](O)[C@@H](C)[C@@H](O)[C@@H](C)[C@H](OC(C)=O)[C@@H]1C`, the MIC was 1 µg/mL (≈ 1.22 µM) (Acinetobacter baumannii; microbial growth, broth dilution; ATCC19606; drug-resistant strain).
For `COC(=O)c1cc(-c2cccc(NC(=O)Nc3cccc(Cl)c3Cl)c2)on1`, the MIC was over 64 µg/mL (Acinetobacter baumannii; microbial growth, broth dilution; BAA1605).
For `CC1SC2(CCCCC2)N(NC(=O)c2[nH]c3ccc(Cl)cc3c2-c2ccccc2)C1=O` (stereo not shown), the EC50 was over 100 µM (Enterovirus B; viral replication, inhibitor; Vero, B4).
The IC50 of `C=C[C@@H]1C[C@]1(NC(=O)[C@@H]1C[C@@H]2CN1C(=O)[C@H](C(C)(C)C)NC(=O)O[C@@H]1C[C@H]1CCCCCc1nc3ccc(OC)cc3nc1O2)C(=O)NS(=O)(=O)C1CC1` is reported as 0.0466 µM (Hepatitis C virus; viral replication, inhibitor, luciferase; Huh-7, GETYPE1B; 96 h, replicon).
`CC(C)(C)C1CCC2(CC1)SCC(=O)N2NC(=O)c1[nH]c2ccc(Cl)cc2c1-c1ccccc1` (stereo not shown) gave an EC50 of over 100 µM (Enterovirus B; viral replication, inhibitor; Vero, B4).
For `COC(=O)c1cc(-c2cccc(NC(=S)Nc3ccc(C)cc3)c2)on1`, the MIC was over 64 µg/mL (Acinetobacter baumannii; microbial growth, broth dilution; BAA1605).
For `C[n+]1c(/C=C/c2ccc(O)cc2)cc(/C=C2\Sc3ccccc3N2CCCN2CCOCC2)c2ccccc21.[I-]`, the MIC was over 64 µg/mL (Acinetobacter baumannii; microbial growth, broth dilution; ATCC19606; drug-resistant strain).
For `C=C1CC[C@H](O)C/C1=C/C=C1\CCC[C@]2(C)[C@@H]([C@H](C)CCCC(C)C)CC[C@@H]12`, the EC50 was 3.8 µM (Hepatitis C virus; viral replication, inhibitor, luciferase; BM4-5, GETYPE1B; 5 days, replicon).
With `COC(=O)c1cc(-c2cccc(NC(=O)Nc3cccc(F)c3)c2)on1` the MIC was over 64 µg/mL (Acinetobacter baumannii; microbial growth, broth dilution; BAA1605).
The EC50 of `O=C(NN1C(=O)CSC12CCCCC2)c1[nH]c2ccc(Cl)cc2c1-c1ccccc1` is reported as over 100 µM (Enterovirus B; viral replication, inhibitor; Vero, B4).
`C=C1/C(=C\C=C2/CCC[C@]3(C)[C@@H]([C@H](C)CCCC(C)(C)O)CC[C@@H]23)C[C@@H](O)C[C@@H]1O` gave an EC50 of 4.71 µM (Hepatitis C virus; viral replication, inhibitor, luciferase; GETYPE2A; 5 days, replicon).
With `COc1nc(N)nc2c1ncn2[C@@H]1O[C@H](COP(=O)(N[C@@H](C)C(=O)OCC(C)(C)C)Oc2cccc3ccccc23)[C@@H](O)[C@@]1(C)O` (stereo partly shown) the EC90 was 0.0128 µM (Hepatitis C virus; viral replication, inhibitor; GETYPE2A; 96 h, replicon).
The MIC of `COC(=O)c1cc(-c2cccc(NC(=S)Nc3ccc(F)cc3)c2)on1` is reported as over 64 µg/mL (Acinetobacter baumannii; microbial growth, broth dilution; BAA1605).
The EC50 of `CC1CC(C)(C)CC2(C1)SCC(=O)N2NC(=O)c1[nH]c2ccc(Cl)cc2c1-c1ccccc1` (stereo not shown) is reported as over 100 µM (Enterovirus B; viral replication, inhibitor; Vero, B4).
For `COC(=O)c1cc(-c2cccc(NC(=O)Nc3ccc(C)cc3)c2)on1`, the MIC was over 64 µg/mL (Acinetobacter baumannii; microbial growth, broth dilution; BAA1605).
`COC(=O)N[C@H](C(=O)N1CCC[C@H]1c1ncc(-c2ccc(-c3cnc([C@@H]4CCCN4C(=O)[C@@H](NC(=O)OC)C(C)C)[nH]3)cc2)[nH]1)C(C)C` has an EC90 of over 0.001 µM (Hepatitis C virus; viral replication, inhibitor; Huh-7, GETYPE1B; replicon).
The MIC of `COC(=O)c1cc(-c2cccc(NC(=O)Nc3ccc(F)cc3)c2)on1` is reported as over 64 µg/mL (Acinetobacter baumannii; microbial growth, broth dilution; BAA1605).
`CC1SC2(CCCC2)N(NC(=O)c2[nH]c3ccc(Cl)cc3c2-c2ccccc2)C1=O` (stereo not shown) gave an EC50 of over 100 µM (Enterovirus B; viral replication, inhibitor; Vero, B4).
The MIC of `COC(=O)c1cc(-c2cccc(NC(=S)Nc3ccc(OC)cc3)c2)on1` is reported as over 64 µg/mL (Acinetobacter baumannii; microbial growth, broth dilution; BAA1605).
`C=C1CC[C@H](O)C/C1=C/C=C1\CCC[C@]2(C)[C@@H]([C@H](C)/C=C/[C@H](C)C(C)C)CC[C@@H]12` gave an EC50 of 14.2 µM (Hepatitis C virus; viral replication, inhibitor, luciferase; GETYPE2A; 72 h, replicon).
